Measurements published in ChEMBL document CHEMBL4376888, “Discovery of Potent, Selective, and Direct Acid Sphingomyelinase Inhibitors with Antidepressant Activity” (J Med Chem, 2020).
The source made the active and inactive calls. The rule behind the calls is not given here.

How the values were obtained:
[1] = Drug uptake in human CMEC/D3 cells at 40 uM after 0.5 to 4 hrs by HPLC analysis; type: ADME, cell-based; conditions: hcmec/d3, 40 µM
Outline: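 hCMEC/D3 cells seeded at 2×10^5/well and grown to 80%. Compound added at a final 40 μM; serum-free medium as control. At time points, cells washed with ice-cold PBS, lysed on ice 30 min, spun 12000 rpm, 4 °C, 15 min. Lysate protein by BCA and compound content measured; uptake rate = lysate concentration/dose concentration. n=3.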

[2] = tested on: Rattus norvegicus; experiment: Antidepressant activity in Sprague-Dawley rat model of reserpine-induced depression assessed as increase in times passing the grid at 6 to 24 mg/kg, ip administered twice daily for 2 weeks measured for 5 mins by open field test; type: functional, organism-based
Outline: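 Female SD rats (6-8 weeks, 200 g) given reserpine 4 mg/Kg ip daily to induce depression; test agent in 5% DMSO, 2% Tween 80, 5% glucose, ip twice daily for two weeks. Open field: 100×100 cm box, 25 squares, walls about 42 cm, tested 7:30–12:00. Rat placed in central square; centre time, grid crossings, rearing and grooming recorded over 5 min. n=8, mean ± SD.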

[3] = Ratio of drug uptake in Sprague-Dawley rat brain to plasma at 48 mg/kg, ip after 4 hrs by LC-MS/MS analysis; type: ADME, organism-based; conditions: read-out: BPR
Outline: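 Nine female SD rats, three per time point, single ip dose of 48 mg/Kg. At 0.5, 2 and 4 h rats were anesthetized with CO2. Heart blood was taken into EDTA-K2 and centrifuged 1500 g, 10 min, for plasma. Brain was weighed and homogenized 1:5 in 20% methanol-water. LC-MS/MS on a C18 column. Mean of 3.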

[4] = molecular target: T1, Sphingomyelin phosphodiesterase 2 (Homo sapiens) (UniProt O60906); experiment: Inhibition of neutral sphingomyelinase (unknown origin) at 100 uM using NBD-sphingomyelin as substrate after 30 mins by fluorescence based assay
T1 sequence (whole entry): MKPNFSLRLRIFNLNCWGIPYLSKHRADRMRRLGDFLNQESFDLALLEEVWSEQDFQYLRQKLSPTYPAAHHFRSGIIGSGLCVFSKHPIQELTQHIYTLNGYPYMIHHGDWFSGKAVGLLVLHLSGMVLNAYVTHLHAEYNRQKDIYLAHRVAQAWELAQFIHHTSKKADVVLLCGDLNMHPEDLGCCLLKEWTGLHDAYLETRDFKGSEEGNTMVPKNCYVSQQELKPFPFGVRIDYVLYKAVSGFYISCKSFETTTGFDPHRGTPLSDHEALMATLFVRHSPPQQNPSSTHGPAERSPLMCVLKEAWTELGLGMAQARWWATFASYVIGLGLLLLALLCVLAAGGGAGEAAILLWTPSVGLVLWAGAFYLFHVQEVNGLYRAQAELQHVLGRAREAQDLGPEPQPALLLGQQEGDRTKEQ
Outline: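 Neutral sphingomyelinase assay run as the ASM cell-extract assay (NBD-sphingomyelin, 37 °C, 30 min, chloroform/methanol extraction, TLC, NBD-ceramide fluorescence). Buffer was 200 mM Tris-HCl pH 7.4 with 10 mM MgCl2 and 10 mM dithiothreitol. Tested at 100 μM.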

[5] = tested on: Rattus norvegicus; experiment: Reversal of reserpine-induced inhibition of neurogenesis in ip dosed Sprague-Dawley rat hippocampus administered twice daily for 2 weeks by EDU-incorporation assay; type: functional, organism-based
Outline: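 Rats given EDU 8 mg/kg twice in 1 day and sacrificed 96 h later. Brains shock-frozen and sectioned, washed with 2 mg/mL glycine and PBS, stained with 1X Click-iT solution for 30 min, washed with 0.5% Triton X-100. Counterstained with 1X Hoechst 33342 for 30 min, then imaged by fluorescence microscopy. n=5.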

## O=C(NO)c1cc(OCc2ccc(-c3ccc(Cl)cc3)cc2)no1
[1]
  Drug uptake: Active
[2]
  Activity: Active
[3]
  Kp at 4 h: 9.55
[4]
  inhibition: inactive
[5]
  Activity: Dose-dependent effect
